Activity calls are given as the source filed them. The calls are words filed in the database; no cut-off is given here.
How the values were obtained:
[1] = test system: Jurkat; test: Cytotoxicity against human Jurkat cells assessed as cell viability at 10 uM measured after 48 hrs by WST-1 assay relative to control; format: functional; settings: read-out: Activity
In short: (§1)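 Ten-line human panel (9 cancer, 1 non-cancerous). Cells were seeded at a pre-established optimal density (500–30 × 10³ per well) and settled overnight. Compounds came from 10 mM DMSO stocks and were tested at two concentrations. WST-1 readout followed the manufacturer's protocol at the end of cultivation. Viability is expressed as % of untreated control cells, mean of three independent experiments.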

[2] = test system: MOLT-4; test: Cytotoxicity against human MOLT-4 cells assessed as cell viability at 10 uM measured after 48 hrs by WST-1 assay relative to control; format: functional; settings: read-out: Activity; in short: as §1
[3] = test system: A549; test: Cytotoxicity against human A549 cells assessed as cell viability at 10 uM measured after 48 hrs by WST-1 assay relative to control; format: functional; settings: read-out: Activity; in short: as §1
[4] = test system: HT-29; test: Cytotoxicity against human HT-29 cells assessed as cell viability at 10 uM measured after 48 hrs by WST-1 assay relative to control; format: functional; settings: read-out: Activity; in short: as §1
[5] = test system: PANC-1; test: Cytotoxicity against human PANC-1 cells assessed as cell viability at 10 uM measured after 48 hrs by WST-1 assay relative to control; format: functional; settings: read-out: Activity; in short: as §1
[6] = test system: A2780; test: Cytotoxicity against human A2780 cells assessed as cell viability at 10 uM measured after 48 hrs by WST-1 assay relative to control; format: functional; settings: read-out: Activity; in short: as §1
[7] = test system: HeLa; test: Cytotoxicity against human HeLa cells assessed as cell viability at 10 uM measured after 48 hrs by WST-1 assay relative to control; format: functional; settings: read-out: Activity; in short: as §1
[8] = test system: MCF7; test: Cytotoxicity against human MCF7 cells assessed as cell viability at 10 uM measured after 48 hrs by WST-1 assay relative to control; format: functional; settings: read-out: Activity; in short: as §1
[9] = test system: SAOS-2; test: Cytotoxicity against human SAOS-2 cells assessed as cell viability at 10 uM measured after 48 hrs by WST-1 assay relative to control; format: functional; settings: read-out: Activity; in short: as §1
[10] = Cytotoxicity against human MRC5 cells assessed as cell viability at 10 uM measured after 48 hrs by WST-1 assay relative to control; format: cell-based; settings: read-out: Activity; in short: as §1
[11] = test system: Jurkat; test: Cytotoxicity against human Jurkat cells assessed as cell viability at 100 uM measured after 48 hrs by WST-1 assay relative to control; format: functional; settings: read-out: Activity; in short: as §1
[12] = test system: MOLT-4; test: Cytotoxicity against human MOLT-4 cells assessed as cell viability at 100 uM measured after 48 hrs by WST-1 assay relative to control; format: functional; settings: read-out: Activity; in short: as §1
[13] = test system: A549; test: Cytotoxicity against human A549 cells assessed as cell viability at 100 uM measured after 48 hrs by WST-1 assay relative to control; format: functional; settings: read-out: Activity; in short: as §1
[14] = test system: HT-29; test: Cytotoxicity against human HT-29 cells assessed as cell viability at 100 uM measured after 48 hrs by WST-1 assay relative to control; format: functional; settings: read-out: Activity; in short: as §1
[15] = test system: PANC-1; test: Cytotoxicity against human PANC-1 cells assessed as cell viability at 100 uM measured after 48 hrs by WST-1 assay relative to control; format: functional; settings: read-out: Activity; in short: as §1
[16] = test system: A2780; test: Cytotoxicity against human A2780 cells assessed as cell viability at 100 uM measured after 48 hrs by WST-1 assay relative to control; format: functional; settings: read-out: Activity; in short: as §1
[17] = test system: HeLa; test: Cytotoxicity against human HeLa cells assessed as cell viability at 100 uM measured after 48 hrs by WST-1 assay relative to control; format: functional; settings: read-out: Activity; in short: as §1
[18] = test system: MCF7; test: Cytotoxicity against human MCF7 cells assessed as cell viability at 100 uM measured after 48 hrs by WST-1 assay relative to control; format: functional; settings: read-out: Activity; in short: as §1
[19] = test system: SAOS-2; test: Cytotoxicity against human SAOS-2 cells assessed as cell viability at 100 uM measured after 48 hrs by WST-1 assay relative to control; format: functional; settings: read-out: Activity; in short: as §1
[20] = Cytotoxicity against human MRC5 cells assessed as cell viability at 100 uM measured after 48 hrs by WST-1 assay relative to control; format: cell-based; settings: read-out: Activity; in short: as §1
[21] = test system: A549; test: Cytotoxicity against human A549 cells assessed as reduction in cell viability incubated for 24 hrs by MTT assay; format: functional, cell-based; settings: A549, 24 h
In short: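 A-549 cells in DMEM with 10% FBS and 1% penicillin-streptomycin were attached overnight. Compounds were prepared in PBS and serially diluted in DMEM, then incubated 24 h. Viability was read by colorimetric MTT reduction against an untreated control on each plate (100%). IC50 came from four-parameter nonlinear regression of the log concentration-response curve, mean ± SEM. MTC is the highest concentration not differing from control (t-test).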

[22] = test system: A549; test: Cytotoxicity against human A549 cells assessed as maximum tolerated concentration incubated for 24 hrs by MTT assay; format: functional
In short: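 A-549 cells in DMEM with 10% FBS and 1% penicillin-streptomycin, left to attach overnight. Compounds made up in PBS, serially diluted in DMEM, incubated 24 h, then viability read by MTT reduction against untreated controls on each plate. MTC taken as the highest concentration showing no significant difference from non-treated control (t-test).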

[23] = test system: MOLT-4; test: Radioprotective activity against gamma irradiation-induced apoptosis in human MOLT-4 cells assessed as viable cells at 100 uM pretreated with compound for 1 hr followed by gamma irradiation and measured after 24 hrs by annexinV/propidium iodide staining based flow cytometry (reference value: 40 %); format: functional; settings: MOLT-4, light or radiation study, time 25 hrs, read-out: Activity
[24] = Toxicity in C57Bl/6 mouse assessed as mouth death at 100 mg/kg, ip measured after 30 days; format: organism-based; settings: in vivo, 720 h, time 30 day
In short: (§2)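 Safety in C57Bl/6 mice (27 ± 3 g) given a single 100 mg/kg i.p. injection without irradiation. Deaths, adverse effects and body weight followed over 30 days against an untreated control group. Weight reported as change from day 0.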

[25] = Toxicity in C57Bl/6 mouse assessed as adverse effects at 100 mg/kg, ip measured after 30 days; format: organism-based; settings: in vivo, 720 h, time 30 day; in short: as §2
[26] = Toxicity in C57Bl/6 mouse assessed as average body weight at 100 mg/kg, ip and measured immediately (reference value: 26.3 +/- 2.4 g); format: organism-based; settings: in vivo
[27] = Toxicity in C57Bl/6 mouse assessed as average body weight at 100 mg/kg, ip measured after 30 days (reference value: 27 +/ 3.2 g); format: organism-based; settings: in vivo, 720 h, time 30 day
[28] = Toxicity in C57Bl/6 mouse assessed as change in body weight at 100 mg/kg, ip measured after 30 days (reference value: 103 +/- 12 %); format: organism-based; settings: in vivo, 720 h, time 30 day
[29] = test system: Mus musculus; test: Radioprotective activity in C57Bl/6 mouse assessed as median survival time at 100 mg/kg, ip administered 5 min prior to gamma-irradation at 8.5 Gy and measured after 30 days (reference value: 12 days); format: functional
[30] = test system: Mus musculus; test: Radioprotective activity in C57Bl/6 mouse assessed as average body weight at 100 mg/kg, ip administered 5 min prior to gamma-irradation at 8.5 Gy and measured immediately (reference value: 25.4 +/- 2.6 g); format: functional
[31] = test system: Mus musculus; test: Radioprotective activity in C57Bl/6 mouse assessed as average body weight at 100 mg/kg, ip administered 5 min prior to gamma-irradation at 8.5 Gy and measured after 30 days; format: functional
[32] = test system: Mus musculus; test: Radioprotective activity in C57Bl/6 mouse assessed as body weight gain at 100 mg/kg, ip administered 5 min prior to gamma-irradation at 8.5 Gy measured after 30 days relative to control; format: functional
[33] = test system: Mus musculus; test: Radioprotective activity in C57Bl/6 mouse assessed as increase in absolute B-lymphocytes at 100 mg/kg, ip pretreated with compound for 5 min followed by gamma irradiation at 8.5 Gy and measured after 12 to 30 days by flow cytometry; format: functional, organism-based
In short: (§3)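 C57Bl/6 mice receive 100 mg/kg i.p. 5 min before a single 8.5 Gy ⁶⁰Co γ dose. At 7, 12 and 30 days post-irradiation, 100 µl peripheral blood is stained with anti-CD3ε, CD19 and NK1.1 antibodies for 30 min at 4 °C in the dark. Samples are washed twice and analysed by flow cytometry for T, B and NK cells. Mean ± SEM.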

[34] = test system: Mus musculus; test: Radioprotective activity in C57Bl/6 mouse assessed as increase in absolute T-lymphocytes at 100 mg/kg, ip pretreated with compound for 5 min followed by gamma irradiation at 8.5 Gy and measured after 12 to 30 days by flow cytometry; format: functional, organism-based; in short: as §3
[35] = test system: Mus musculus; test: Radioprotective activity in C57Bl/6 mouse assessed as increase in absolute NK population at 100 mg/kg, ip pretreated with compound for 5 min followed by gamma irradiation at 8.5 Gy and measured after 12 to 30 days by flow cytometry; format: functional, organism-based; in short: as §3

COc1cc([N+](=O)[O-])ccc1OCC(O)CN1CCN(CCO)CC1 (centres undefined)
viability at 10 µM [1]: 101% | viability at 10 µM [2]: 92% | viability at 10 µM [3]: 93% | viability at 10 µM [4]: 99% | viability at 10 µM [5]: 92% | viability at 10 µM [6]: 99% | viability at 10 µM [7]: 101% | viability at 10 µM [8]: 103% | viability at 10 µM [9]: 103% | viability at 48 h, 10 µM [10]: 97% | viability at 100 µM [11]: 92% | viability at 100 µM [12]: 99% | viability at 100 µM [13]: 105% | viability at 100 µM [14]: 111% | viability at 100 µM [15]: 105% | viability at 100 µM [16]: 95% | viability at 100 µM [17]: 108% | viability at 100 µM [18]: 98% | viability at 100 µM [19]: 94% | viability at 48 h, 100 µM [20]: 97% | IC50 [21]: 4.45 mM | MTD [22]: 0.78 mM | viability at 100 µM [23]: 59% | Activity [24]: Non-Toxic | Activity [25]: Non-Toxic | Activity [26]: 27.8 g | Activity [27]: 28.5 g | Activity [28]: 103% | MST [29]: 11 days | Activity [30]: 26.1 g | Activity [31]: 26.5 g | Activity [32]: 101% | Activity [33]: Active | Activity [34]: Active | Activity [35]: Active

COc1cccc(OC)c1OCC(O)CN1CCN(CCO)CC1 (centres undefined)
viability at 10 µM [1]: 110% | viability at 10 µM [2]: 105% | viability at 10 µM [3]: 97% | viability at 10 µM [4]: 102% | viability at 10 µM [5]: 104% | viability at 10 µM [6]: 95% | viability at 10 µM [7]: 101% | viability at 10 µM [8]: 101% | viability at 10 µM [9]: 106% | viability at 100 µM [11]: 84% | viability at 100 µM [12]: 76% | viability at 100 µM [13]: 99% | viability at 100 µM [14]: 141% | viability at 100 µM [15]: 115% | viability at 100 µM [16]: 83% | viability at 100 µM [17]: 94% | viability at 100 µM [18]: 90% | viability at 100 µM [19]: 82% | viability at 48 h, 100 µM [20]: 115% | IC50 [21]: 7.81 mM | MTD [22]: 1.56 mM | viability at 100 µM [23]: 61% | Activity [24]: Non-Toxic | Activity [25]: Non-Toxic | Activity [26]: 27 g | Activity [27]: 27.6 g | Activity [28]: 102% | MST [29]: 12 days | Activity [30]: 27.3 g | Activity [31]: 27.7 g | Activity [32]: 109%

Cc1ccc(OCC(O)CN2CCN(CCO)CC2)cc1 (centres undefined)
viability at 10 µM [1]: 101% | viability at 10 µM [2]: 103% | viability at 10 µM [3]: 106% | viability at 10 µM [4]: 98% | viability at 10 µM [5]: 102% | viability at 10 µM [6]: 97% | viability at 10 µM [7]: 100% | viability at 10 µM [8]: 107% | viability at 10 µM [9]: 102% | viability at 48 h, 10 µM [10]: 112% | viability at 100 µM [11]: 97% | viability at 100 µM [12]: 103% | viability at 100 µM [13]: 110% | viability at 100 µM [14]: 107% | viability at 100 µM [15]: 99% | viability at 100 µM [16]: 94% | viability at 100 µM [17]: 101% | viability at 100 µM [18]: 100% | viability at 100 µM [19]: 83% | viability at 48 h, 100 µM [20]: 100% | IC50 [21]: 2.43 mM | MTD [22]: 0.29 mM | viability at 100 µM [23]: 58%
